# Experimental data published in ChEMBL document CHEMBL1177699, “Identification and functional characterization of a stable, centrally active derivative of the neurotensin (8-13) fragment as a potential first-in-class analgesic” (J Med Chem, 2010).
# Numbered stars: 1 amine (or outer) side, 2 acyl side, 3 side chain; on linkers, the order of the positions; unused ones are H or OH. Square brackets hold non-standard residues; d marks the D form. Peptide text beside a SMILES is read from it. * marks the point of attachment. X30 = C[C@@H](CCCCC[N+](C)(C)C)C(=O)*; X21 = CC/N=C(\NCC)NCCC[C@H](C)C(=O)*; X27 = C[C@@H](CCCN1CCN(C)C1=N)C(=O)*; X9 = C[C@@H](CCCC[N+](C)(C)C)C(=O)*; X28 = C/N=C(\NC)NCCC[C@H](C)C(=O)*; NMe5Ava = CN(CCCCC(=O)[*:2])[*:1]; X17 = C[C@@H](CCCN1CCNC1=N)C(=O)*; X25 = C[C@@H](CCCNC1=NCCN1)C(=O)*; X23 = CCNC(=N)NCCC[C@H](C)C(=O)*; X10 = C[C@@H](CCCCCN(C)C)C(=O)*; X14 = CNC(=N)NCCC[C@H](C)C(=O)*; X8 = C[C@@H](CCCNC(=N)N)C(=O)*; X13 = CC/N=C(\NCC)NCCCCC(=O)*; X32 = C[N+](C)(C)CCCCCCC(=O)*; X4 = C[C@@H](CCCCN(C)C)C(=O)*; Tle = CC(C)(C)[C@H](N)C(=O)O; X5 = CCN1CCN(CCCCC(=O)*)C1=N; X11 = C[C@@H](CCCCCN)C(=O)*; X12 = CNCCCCC[C@H](C)C(=O)*; X22 = C[N+](C)(C)CCCCC(=O)*; X15 = O=C(CCCCNC1=NCCCN1)*; X24 = C[C@@H](CCCCN)C(=O)*; X26 = CNCCCC[C@H](C)C(=O)*; X7 = C/N=C(\NC)NCCCCC(=O)*; X18 = N=C1NCCN1CCCCC(=O)*; X31 = CCNC(=N)NCCCCC(=O)*; X2 = O=C(CCCCNC1=NCCN1)*; X20 = CNC(=N)NCCCCC(=O)*; X3 = CNCCC[C@H](C)C(=O)*; X16 = CN(C)CCCCCCC(=O)*; X19 = CN(C)CCCCC(=O)*; Ahp = NCCCCCCC(=O)O; X29 = CNCCCCCC(=O)*; X6 = CNCCCCCCC(=O)*; Ahx = NCCCCCC(=O)O; Ava = NCCCCC(=O)O
# What was measured:
# [1] = test system: Rattus norvegicus; experiment: Analgesic activity in Sprague-Dawley rat assessed as maximal possible effect paw at 10 mg/kg, ip by hot plate assay; format: functional; conditions: route intraperitoneal
# In short: (§1)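 Male Sprague-Dawley rats (240–280 g), 10 mg/kg i.p. (morphine 5 mg/kg, saline controls). Hotplate held at 53.0±0.2°C; latency to hind-paw lift, nibble or shake at serial time points, 30 s cut-off. %MPE from pre- and post-drug latencies; endpoints are maximal %MPE, duration at 100% MPE and area under the response curve. n ≥ 6.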
# [2] = test system: Rattus norvegicus; experiment: Analgesic activity in ip dosed Sprague-Dawley rat assessed as paw withdrawal latency by hot plate assay; format: functional; in short: as §1
SMILES,MPE [1] [%],Duration at 100% MPE [2] [min]
CC(C)C[C@H](NC(=O)[C@@H](NC(=O)[C@H](Cc1ccc(O)cc1)NC(=O)[C@@H]1CCCN1C(=O)[C@H](CCCNC(=N)N)NC(=O)CCCCCCN)C(C)(C)C)C(=O)O (H-[Ahp]RPY[Tle]L-OH),100,60
CC(C)C[C@H](NC(=O)[C@@H](NC(=O)[C@H](Cc1ccc(O)cc1)NC(=O)[C@@H]1CCCN1C(=O)[C@H](CCCNC(=N)N)NC(=O)CCCCCN)C(C)(C)C)C(=O)O (H-[Ahx]RPY[Tle]L-OH),48,0
CC(C)C[C@H](NC(=O)[C@@H](NC(=O)[C@H](Cc1ccc(O)cc1)NC(=O)[C@@H]1CCCN1C(=O)[C@H](CCCNC(=N)N)NC(=O)CCCCN)C(C)(C)C)C(=O)O (H-[Ava]RPY[Tle]L-OH),51.69,0
CNCCCCC(=O)N[C@@H](CCCNC(=N)N)C(=O)N1CCC[C@H]1C(=O)N[C@@H](Cc1ccc(O)cc1)C(=O)N[C@H](C(=O)N[C@@H](CC(C)C)C(=O)O)C(C)(C)C (NMe5Ava-RPY[Tle]L-OH),100,120
CC(C)C[C@H](NC(=O)[C@@H](NC(=O)[C@H](Cc1ccc(O)cc1)NC(=O)[C@@H]1CCCN1C(=O)[C@H](CCCNC(=N)N)NC(=O)CCCCNC1=NCCN1)C(C)(C)C)C(=O)O (X2-RPY[Tle]L-OH),76.4,0
CNCCC[C@H](C)C(=O)N[C@@H](CCCNC(=N)N)C(=O)N1CCC[C@H]1C(=O)N[C@@H](Cc1ccc(O)cc1)C(=O)N[C@H](C(=O)N[C@@H](CC(C)C)C(=O)O)C(C)(C)C (X3-RPY[Tle]L-OH),82.4,0
CC(C)C[C@H](NC(=O)[C@@H](NC(=O)[C@H](Cc1ccc(O)cc1)NC(=O)[C@@H]1CCCN1C(=O)[C@H](CCCNC(=N)N)NC(=O)[C@@H](C)CCCCN(C)C)C(C)(C)C)C(=O)O (X4-RPY[Tle]L-OH),84.9,0
CCN1CCN(CCCCC(=O)N[C@@H](CCCNC(=N)N)C(=O)N2CCC[C@H]2C(=O)N[C@@H](Cc2ccc(O)cc2)C(=O)N[C@H](C(=O)N[C@@H](CC(C)C)C(=O)O)C(C)(C)C)C1=N (X5-RPY[Tle]L-OH),80.48,0
CNCCCCCCC(=O)N[C@@H](CCCNC(=N)N)C(=O)N1CCC[C@H]1C(=O)N[C@@H](Cc1ccc(O)cc1)C(=O)N[C@H](C(=O)N[C@@H](CC(C)C)C(=O)O)C(C)(C)C (X6-RPY[Tle]L-OH),59.32,0
C/N=C(\NC)NCCCCC(=O)N[C@@H](CCCNC(=N)N)C(=O)N1CCC[C@H]1C(=O)N[C@@H](Cc1ccc(O)cc1)C(=O)N[C@H](C(=O)N[C@@H](CC(C)C)C(=O)O)C(C)(C)C (X7-RPY[Tle]L-OH),92.28,0
CC(C)C[C@H](NC(=O)[C@@H](NC(=O)[C@H](Cc1ccc(O)cc1)NC(=O)[C@@H]1CCCN1C(=O)[C@H](CCCNC(=N)N)NC(=O)[C@@H](C)CCCNC(=N)N)C(C)(C)C)C(=O)O (X8-RPY[Tle]L-OH),48.52,0
CC(C)C[C@H](NC(=O)[C@@H](NC(=O)[C@H](Cc1ccc(O)cc1)NC(=O)[C@@H]1CCCN1C(=O)[C@H](CCCNC(=N)N)NC(=O)[C@@H](C)CCCC[N+](C)(C)C)C(C)(C)C)C(=O)O.[Cl-] (X9-RPY[Tle]L-OH),67.2,15
CC(C)C[C@H](NC(=O)[C@@H](NC(=O)[C@H](Cc1ccc(O)cc1)NC(=O)[C@@H]1CCCN1C(=O)[C@H](CCCNC(=N)N)NC(=O)[C@@H](C)CCCCCN(C)C)C(C)(C)C)C(=O)O (X10-RPY[Tle]L-OH),60.94,0
CC(C)C[C@H](NC(=O)[C@@H](NC(=O)[C@H](Cc1ccc(O)cc1)NC(=O)[C@@H]1CCCN1C(=O)[C@H](CCCNC(=N)N)NC(=O)[C@@H](C)CCCCCN)C(C)(C)C)C(=O)O (X11-RPY[Tle]L-OH),100,45
CNCCCCC[C@H](C)C(=O)N[C@@H](CCCNC(=N)N)C(=O)N1CCC[C@H]1C(=O)N[C@@H](Cc1ccc(O)cc1)C(=O)N[C@H](C(=O)N[C@@H](CC(C)C)C(=O)O)C(C)(C)C (X12-RPY[Tle]L-OH),100,75
CC/N=C(\NCC)NCCCCC(=O)N[C@@H](CCCNC(=N)N)C(=O)N1CCC[C@H]1C(=O)N[C@@H](Cc1ccc(O)cc1)C(=O)N[C@H](C(=O)N[C@@H](CC(C)C)C(=O)O)C(C)(C)C (X13-RPY[Tle]L-OH),95.68,15
CNC(=N)NCCC[C@H](C)C(=O)N[C@@H](CCCNC(=N)N)C(=O)N1CCC[C@H]1C(=O)N[C@@H](Cc1ccc(O)cc1)C(=O)N[C@H](C(=O)N[C@@H](CC(C)C)C(=O)O)C(C)(C)C (X14-RPY[Tle]L-OH),100,75
CC(C)C[C@H](NC(=O)[C@@H](NC(=O)[C@H](Cc1ccc(O)cc1)NC(=O)[C@@H]1CCCN1C(=O)[C@H](CCCNC(=N)N)NC(=O)CCCCNC1=NCCCN1)C(C)(C)C)C(=O)O (X15-RPY[Tle]L-OH),79.62,0

SMILES,MPE [1] [%],Duration at 100% MPE [2] [min]
CC(C)C[C@H](NC(=O)[C@@H](NC(=O)[C@H](Cc1ccc(O)cc1)NC(=O)[C@@H]1CCCN1C(=O)[C@H](CCCNC(=N)N)NC(=O)CCCCCCN(C)C)C(C)(C)C)C(=O)O (X16-RPY[Tle]L-OH),29,0
CC(C)C[C@H](NC(=O)[C@@H](NC(=O)[C@H](Cc1ccc(O)cc1)NC(=O)[C@@H]1CCCN1C(=O)[C@H](CCCNC(=N)N)NC(=O)[C@@H](C)CCCN1CCNC1=N)C(C)(C)C)C(=O)O (X17-RPY[Tle]L-OH),55,0
CC(C)C[C@H](NC(=O)[C@@H](NC(=O)[C@H](Cc1ccc(O)cc1)NC(=O)[C@@H]1CCCN1C(=O)[C@H](CCCNC(=N)N)NC(=O)CCCCN1CCNC1=N)C(C)(C)C)C(=O)O (X18-RPY[Tle]L-OH),82.8,0
CC(C)C[C@H](NC(=O)[C@@H](NC(=O)[C@H](Cc1ccc(O)cc1)NC(=O)[C@@H]1CCCN1C(=O)[C@H](CCCNC(=N)N)NC(=O)CCCCN(C)C)C(C)(C)C)C(=O)O (X19-RPY[Tle]L-OH),100,90
CNC(=N)NCCCCC(=O)N[C@@H](CCCNC(=N)N)C(=O)N1CCC[C@H]1C(=O)N[C@@H](Cc1ccc(O)cc1)C(=O)N[C@H](C(=O)N[C@@H](CC(C)C)C(=O)O)C(C)(C)C (X20-RPY[Tle]L-OH),100,75
CC/N=C(\NCC)NCCC[C@H](C)C(=O)N[C@@H](CCCNC(=N)N)C(=O)N1CCC[C@H]1C(=O)N[C@@H](Cc1ccc(O)cc1)C(=O)N[C@H](C(=O)N[C@@H](CC(C)C)C(=O)O)C(C)(C)C (X21-RPY[Tle]L-OH),10,0
CC(C)C[C@H](NC(=O)[C@@H](NC(=O)[C@H](Cc1ccc(O)cc1)NC(=O)[C@@H]1CCCN1C(=O)[C@H](CCCNC(=N)N)NC(=O)CCCC[N+](C)(C)C)C(C)(C)C)C(=O)O.[Cl-] (X22-RPY[Tle]L-OH),100,60
CCNC(=N)NCCC[C@H](C)C(=O)N[C@@H](CCCNC(=N)N)C(=O)N1CCC[C@H]1C(=O)N[C@@H](Cc1ccc(O)cc1)C(=O)N[C@H](C(=O)N[C@@H](CC(C)C)C(=O)O)C(C)(C)C (X23-RPY[Tle]L-OH),74.48,0
CC(C)C[C@H](NC(=O)[C@@H](NC(=O)[C@H](Cc1ccc(O)cc1)NC(=O)[C@@H]1CCCN1C(=O)[C@H](CCCNC(=N)N)NC(=O)[C@@H](C)CCCCN)C(C)(C)C)C(=O)O (X24-RPY[Tle]L-OH),86,0
CC(C)C[C@H](NC(=O)[C@@H](NC(=O)[C@H](Cc1ccc(O)cc1)NC(=O)[C@@H]1CCCN1C(=O)[C@H](CCCNC(=N)N)NC(=O)[C@@H](C)CCCNC1=NCCN1)C(C)(C)C)C(=O)O (X25-RPY[Tle]L-OH),79.31,0
CNCCCC[C@H](C)C(=O)N[C@@H](CCCNC(=N)N)C(=O)N1CCC[C@H]1C(=O)N[C@@H](Cc1ccc(O)cc1)C(=O)N[C@H](C(=O)N[C@@H](CC(C)C)C(=O)O)C(C)(C)C (X26-RPY[Tle]L-OH),55.8,0
CC(C)C[C@H](NC(=O)[C@@H](NC(=O)[C@H](Cc1ccc(O)cc1)NC(=O)[C@@H]1CCCN1C(=O)[C@H](CCCNC(=N)N)NC(=O)[C@@H](C)CCCN1CCN(C)C1=N)C(C)(C)C)C(=O)O (X27-RPY[Tle]L-OH),76.07,0
C/N=C(\NC)NCCC[C@H](C)C(=O)N[C@@H](CCCNC(=N)N)C(=O)N1CCC[C@H]1C(=O)N[C@@H](Cc1ccc(O)cc1)C(=O)N[C@H](C(=O)N[C@@H](CC(C)C)C(=O)O)C(C)(C)C (X28-RPY[Tle]L-OH),63.3,0
CNCCCCCC(=O)N[C@@H](CCCNC(=N)N)C(=O)N1CCC[C@H]1C(=O)N[C@@H](Cc1ccc(O)cc1)C(=O)N[C@H](C(=O)N[C@@H](CC(C)C)C(=O)O)C(C)(C)C (X29-RPY[Tle]L-OH),100,30
CC(C)C[C@H](NC(=O)[C@@H](NC(=O)[C@H](Cc1ccc(O)cc1)NC(=O)[C@@H]1CCCN1C(=O)[C@H](CCCNC(=N)N)NC(=O)[C@@H](C)CCCCC[N+](C)(C)C)C(C)(C)C)C(=O)O.[Cl-] (X30-RPY[Tle]L-OH),19.9,0
CCNC(=N)NCCCCC(=O)N[C@@H](CCCNC(=N)N)C(=O)N1CCC[C@H]1C(=O)N[C@@H](Cc1ccc(O)cc1)C(=O)N[C@H](C(=O)N[C@@H](CC(C)C)C(=O)O)C(C)(C)C (X31-RPY[Tle]L-OH),37.36,0
CC(C)C[C@H](NC(=O)[C@@H](NC(=O)[C@H](Cc1ccc(O)cc1)NC(=O)[C@@H]1CCCN1C(=O)[C@H](CCCNC(=N)N)NC(=O)CCCCCC[N+](C)(C)C)C(C)(C)C)C(=O)O.[Cl-] (X32-RPY[Tle]L-OH),55.7,0
